Measurements: ChEMBL document CHEMBL1629691, “Intrapulmonary pharmacokinetics and pharmacodynamics of micafungin in adult lung transplant patients” (Antimicrob Agents Chemother, 2010)
Numbered stars: 1 amine (or outer) side, 2 acyl side, 3 side chain; on linkers, the order of the positions; unused ones are H or OH. Bridge positions count the residues as written; N and C are the ends. Square brackets hold non-standard residues; d marks the D form. Peptide text beside a SMILES is read from it. * marks the point of attachment. hTyr(3S-OH,4S-OH,3'-OSO3H) = N[C@H](C(=O)O)[C@H](O)[C@@H](O)c1ccc(O)c(OS(=O)(=O)O)c1; Orn(4R-OH,5R-OH) = O=C([C@H](C[C@@H](O)[C@@H](O)N[*:3])N[*:1])[*:2]; Pro(3S-OH,4S-Me) = C[C@H]1CN[C@H](C(=O)O)[C@H]1O; X1 = CCCCCOc1ccc(-c2cc(-c3ccc(C(=O)*)cc3)no2)cc1; Gln(3R-OH) = NC(=O)C[C@@H](O)[C@H](N)C(=O)O; Hyp = O=C(O)[C@@H]1C[C@@H](O)CN1

What was measured:
[1] = Drug level in lung transplant recipient invasive aspergillosis patient epithelial lining fluid at 150 mg, iv QD for 4 consecutive days measured after 18 hrs post last dose by HPLC; format: ADME, organism-based; details: human, read-out: Drug uptake
In short: (§1)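 150-mg IV micafungin, then bronchoscopy with BAL (20-ml saline aliquots) at the stated time after the dose. Blood was drawn in heparin at the same time. The BAL fluid was spun at 400 × g for 5 min at 4°C; supernatant and cell pellet were frozen at −80°C. Micafungin was measured by solid-phase extraction and C8 HPLC with UV detection at 271.5 nm, using anidulafungin as internal standard.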

[2] = Drug level in lung transplant recipient invasive aspergillosis patient plasma at 150 mg, iv QD for 4 consecutive days measured after 3 hrs post last dose by HPLC; format: ADME, organism-based; details: human, read-out: Drug uptake; in short: as §1
[3] = Drug level in alveolar cells of lung transplant recipient invasive aspergillosis patient at 150 mg, iv QD for 4 consecutive days measured after 5 hrs post last dose by HPLC; format: ADME, organism-based, Pneumocyte; details: human, read-out: Drug uptake; in short: as §1
[4] = Drug level in alveolar cells of lung transplant recipient invasive aspergillosis patient at 150 mg, iv single dose measured after 5 hrs post dose by HPLC; details: human, read-out: Drug uptake
[5] = Drug level in lung transplant recipient invasive aspergillosis patient plasma at 150 mg, iv QD for 4 consecutive days measured after 5 hrs post last dose by HPLC; format: ADME, organism-based; details: human, read-out: Drug uptake; in short: as §1
[6] = Drug level in alveolar cells of lung transplant recipient invasive aspergillosis patient at 150 mg, iv QD for 4 consecutive days measured after 8 hrs post last dose by HPLC; format: ADME, organism-based, Pneumocyte; details: human, read-out: Drug uptake; in short: as §1
[7] = Elimination half life in lung transplant recipient invasive aspergillosis patient at 150 mg, iv QD for 4 consecutive days by HPLC; format: ADME, organism-based; details: human, in vivo, read-out: beta t1/2 (converted)
In short: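 Plasma micafungin was measured by HPLC after a 150-mg IV dose in lung transplant recipients. The terminal-phase half-life was derived by model-independent (noncompartmental) analysis of plasma concentrations.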

[8] = Ratio of drug level in alveolar cell to plasma of lung transplant recipient invasive aspergillosis patient at 150 mg, iv QD for 4 consecutive days measured after 24 hrs post last dose; format: ADME, organism-based, Pneumocyte; details: human, alveolar cells / plasma
[9] = Ratio of drug level in epithelial lining fluid to plasma in lung transplant recipient invasive aspergillosis patient at 150 mg, iv measured after 5 hrs post last dose; details: human
[10] = Drug level in alveolar cells of lung transplant recipient invasive aspergillosis patient at 150 mg, iv QD for 4 consecutive days measured after 18 hrs post last dose by HPLC; format: ADME, organism-based, Pneumocyte; details: human, read-out: Drug uptake; in short: as §1
[11] = AUC (0 to 24 hrs) in epithelial lining fluid of lung transplant recipient invasive aspergillosis patient plasma at 150 mg, iv administered as single dose; format: ADME, organism-based; design: time < 24 hr, dose 150 mg, route intravenous; details: human
In short: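 Single 150-mg IV dose in adult lung transplant recipients. Plasma, ELF (epithelial lining fluid) and alveolar cell concentrations were measured by HPLC at the time of bronchoscopy. AUC0-24 came from a population model: a linear four-compartment model fit to all compartments, with the plasma two-compartment model used for the plasma profile.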

[12] = Drug level in lung transplant recipient invasive aspergillosis patient plasma at 150 mg, iv measured after 5 hrs post last dose by HPLC; details: human, read-out: Drug uptake
[13] = tested on: Homo sapiens; experiment: Hepatotoxicity in lung transplant recipient invasive aspergillosis patient assessed as serum creatinine level at 150 mg, iv QD for 4 consecutive days measured post last dose; format: toxicity, organism-based; details: in vivo
In short: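 Serum creatinine, AST, ALT and total bilirubin were recorded from routine clinical laboratory tests before enrolment and again after BAL, at a mean of 10.7 days after infusion.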

[14] = Drug level in lung transplant recipient invasive aspergillosis patient plasma at 150 mg, iv QD for 4 consecutive days measured after 8 hrs post last dose by HPLC; format: ADME, organism-based; details: human, read-out: Drug uptake; in short: as §1
[15] = Drug level in epithelial lining fluid of lung transplant recipient invasive aspergillosis patient at 150 mg, iv QD for 4 consecutive days measured after 5 hrs post last dose by HPLC; format: ADME, organism-based; details: human, read-out: Drug uptake; in short: as §1
[16] = Ratio of AUC (0 to 24 hrs) in lung transplant recipient invasive aspergillosis patient plasma to MIC90 for Aspergillus fumigatus; format: functional
[17] = Ratio of Cmax in lung transplant recipient invasive aspergillosis patient epithelial lining fluid to MIC90 for Aspergillus fumigatus; format: functional
[18] = Tmax in epithelial lining fluid of lung transplant recipient invasive aspergillosis patient at 150 mg, iv QD for 4 consecutive days by HPLC; format: ADME, organism-based; details: human
In short: (§2)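 150-mg IV dose; BAL at 3, 5, 8, 18 or 24 h after the dose, about 4 subjects per time group. Plasma, ELF and alveolar cell drug was measured by reversed-phase HPLC with UV detection. Values were averaged per time point. Cmax is the highest mean over the five groups; Tmax is the mean dose-to-BAL time of that group.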

[19] = Ratio of fCmax in lung transplant recipient invasive aspergillosis patient plasma to MIC90 for Aspergillus fumigatus; format: functional
[20] = Ratio of total Cmax to MIC90 in lung transplant recipient invasive aspergillosis patient infected with Aspergillus fumigatus; format: functional
[21] = Cmax in lung transplant recipient invasive aspergillosis patient plasma at 150 mg, iv QD for 4 consecutive days by HPLC; format: ADME, organism-based; design: dose 150 mg, route intravenous; details: human; in short: as §2
[22] = Drug level in lung transplant recipient invasive aspergillosis patient plasma at 150 mg, iv QD for 4 consecutive days measured after 18 hrs post last dose by HPLC; format: ADME, organism-based; details: human, read-out: Drug uptake; in short: as §1
[23] = Drug level in lung transplant recipient invasive aspergillosis patient plasma at 150 mg, iv QD for 4 consecutive days measured after 24 hrs post last dose by HPLC; format: ADME, organism-based; details: human, read-out: Drug uptake; in short: as §1
[24] = tested on: Homo sapiens; experiment: Hepatotoxicity in lung transplant recipient invasive aspergillosis patient assessed as serum ALT level at 150 mg, iv measured post last dose; details: in vivo
[25] = Tmax in alveolar cells of lung transplant recipient invasive aspergillosis patient at 150 mg, iv QD for 4 consecutive days by HPLC; format: ADME, organism-based, Pneumocyte; details: human; in short: as §2
[26] = Volume of distribution in lung transplant recipient invasive aspergillosis patient at 150 mg, iv QD for 4 consecutive days by HPLC; format: ADME, organism-based; details: human, in vivo

## CCCCCOc1ccc(-c2cc(-c3ccc(C(=O)N[C@H]4C[C@@H](O)[C@@H](O)NC(=O)[C@@H]5[C@@H](O)[C@@H](C)CN5C(=O)[C@H]([C@H](O)CC(N)=O)NC(=O)[C@H]([C@H](O)[C@@H](O)c5ccc(O)c(OS(=O)(=O)O)c5)NC(=O)[C@@H]5C[C@@H](O)CN5C(=O)[C@H]([C@@H](C)O)NC4=O)cc3)no2)cc1 [MICAFUNGIN] (X1-[Orn(4R-OH,5R-OH)]T[Hyp][hTyr(3S-OH,4S-OH,3'-OSO3H)][Gln(3R-OH)][Pro(3S-OH,4S-Me)]; lactam 1-C)
[1]
  concentration at 18 h: 80 ng/mL
[2]
  concentration at 3 h: 4930 ng/mL
[3]
  concentration at 5 h: 53300 ng/mL
[4]
  concentration at 5 h: 2840 ng/mL
[5]
  concentration at 5 h: 5380 ng/mL
[6]
  concentration at 8 h: 4860 ng/mL
[7]
  half-life: 12.1 h
[8]
  Kp at 24 h: 6.22
[9]
  Kp at 5 h: 0.15
[10]
  concentration at 18 h: 17400 ng/mL
[11]
  AUC(0-t) at 24 h: 14400 ng·h/mL
[12]
  concentration at 5 h: 4810 ng/mL
[13]
  Activity: 1.11 mg/dL
[14]
  concentration at 8 h: 3930 ng/mL
[15]
  concentration at 5 h: 690 ng/mL
[16]
  Ratio: 5077
[17]
  Ratio: 88.5
[18]
  Tmax: 24.2 h
[19]
  Ratio: 3.2
[20]
  Ratio: 316
[21]
  Cmax: 4930 ng/mL
[22]
  concentration at 18 h: 2380 ng/mL
[23]
  concentration at 24 h: 1570 ng/mL
[24]
  Activity: 41.6 IU/L
[25]
  Tmax: 17.9 h
[26]
  Vd: 17.6 L
